The compounds below were run on SK-OV-3 (assay: Growth inhibition of human SKOV3 cells at 10 uM after 48 hrs by coulter counter analysis). Conditions: SK-OV-3, 48 h, read-out: GI.
Assay type: functional
How it was run: (§1)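 Single-dose NCI 60-line panel screen of test compounds. Cells grown in RPMI 1640 with 10% FBS. Compounds dissolved in DMSO, then diluted in phosphate buffer saline (final DMSO below 1%). Wells run in duplicate at 6 × 10⁴ cells/ml. Controls held PBS and DMSO at matching dilutions. Incubation 48 h at 37 °C under humidified 5% CO2. Cells diluted tenfold in saline and counted by Coulter counter. Percent growth inhibition taken from mean-graph of treated-cell growth.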

Row | SMILES | inhibition of growth at 10 µM
1 | CCOC(=O)c1sc(NC(=O)C(C)N(CC)CC)nc1C (stereo not drawn) | < 10%
2 | CCOC(=O)c1sc(NC(=O)C(C)N2CCCCC2)nc1C (stereo not drawn) | < 10%

The compounds below were run on PC-3 (assay: Growth inhibition of human PC3 cells at 10 uM after 48 hrs by coulter counter analysis). Conditions: PC-3, 48 h, read-out: GI.
Assay type: functional
How it was run: as §1

Row | SMILES | inhibition of growth at 10 µM
3 | CCOC(=O)c1sc(NC(=O)C(C)N(CC)CC)nc1C (stereo not drawn) | < 10%
4 | CCOC(=O)c1sc(NC(=O)C(C)N2CCCCC2)nc1C (stereo not drawn) | < 10%

The compounds below were run on A549 (assay: Growth inhibition of human A549/ATCC cells at 10 uM after 48 hrs by coulter counter analysis). Conditions: A549, 48 h, read-out: GI.
Assay type: functional
How it was run: as §1

Row | SMILES | inhibition of growth at 10 µM
5 | CCOC(=O)c1sc(NC(=O)C(C)N(CC)CC)nc1C (stereo not drawn) | < 10%
6 | CCOC(=O)c1sc(NC(=O)C(C)N2CCCCC2)nc1C (stereo not drawn) | < 10%

The compounds below were run on NCI-H23 (assay: Growth inhibition of human NCI-H23 cells at 10 uM after 48 hrs by coulter counter analysis). Conditions: NCI-H23, 48 h, read-out: GI.
Assay type: functional
How it was run: as §1

Row | SMILES | inhibition of growth at 10 µM
7 | CCOC(=O)c1sc(NC(=O)C(C)N(CC)CC)nc1C (stereo not drawn) | < 10%
8 | CCOC(=O)c1sc(NC(=O)C(C)N2CCCCC2)nc1C (stereo not drawn) | < 10%

What follows are compounds tested on HCT-116 (assay: Growth inhibition of human HCT116 cells at 10 uM after 48 hrs by coulter counter analysis). Conditions: HCT-116, 48 h, read-out: GI.
Assay type: functional
How it was run: as §1

Row | SMILES | inhibition of growth at 10 µM
9 | CCOC(=O)c1sc(NC(=O)C(C)N(CC)CC)nc1C (stereo not drawn) | < 10%
10 | CCOC(=O)c1sc(NC(=O)C(C)N2CCCCC2)nc1C (stereo not drawn) | < 10%

What follows are compounds tested on DU-145 (assay: Growth inhibition of human DU145 cells at 10 uM after 48 hrs by coulter counter analysis). Conditions: DU-145, 48 h, read-out: GI.
Assay type: functional
How it was run: as §1

Row | SMILES | inhibition of growth at 10 µM
11 | CCOC(=O)c1sc(NC(=O)C(C)N(CC)CC)nc1C (stereo not drawn) | < 10%
12 | CCOC(=O)c1sc(NC(=O)C(C)N2CCCCC2)nc1C (stereo not drawn) | < 10%

The compounds below were run on U-251 (assay: Growth inhibition of human U251 cells at 10 uM after 48 hrs by coulter counter analysis). Conditions: U-251, 48 h, read-out: GI.
Assay type: functional
How it was run: (§2)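 Single-dose screen in the NCI 60 cell line panel. Cells grown in RPMI 1640 with 10% FBS. Compounds dissolved in DMSO and diluted in phosphate buffered saline, final DMSO under 1%. Duplicate wells seeded from culture at 6 × 10⁴ cells/ml. Incubated 48 h at 37 °C, humidified, 5% CO2. Cells diluted tenfold in saline and Coulter-counted. Percent growth inhibition computed against PBS/DMSO controls.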

Row | SMILES | inhibition of growth at 10 µM
13 | CCOC(=O)c1sc(NC(=O)C(C)N(CC)CC)nc1C (stereo not drawn) | < 10%
14 | CCOC(=O)c1sc(NC(=O)C(C)N2CCCCC2)nc1C (stereo not drawn) | < 10%

What follows are compounds tested on HL-60(TB) (assay: Growth inhibition of human HL-60(TB) cells at 10 uM after 48 hrs by coulter counter analysis). Conditions: HL-60, 48 h, read-out: GI.
Assay type: functional
How it was run: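 Cells grown in RPMI 1640 with 10% FBS. Compound was dissolved in DMSO and diluted in PBS (under 1% DMSO final), then added in duplicate wells to culture at 6 × 10⁴ cells/ml. PBS/DMSO vehicle controls were included. Incubated at 37 °C, humidified 5% CO₂, for 48 h. Cells were diluted 10-fold in saline and Coulter-counted. Single-dose NCI-60 screen, read as percent growth inhibition.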

Row | SMILES | inhibition of growth at 10 µM
15 | CCOC(=O)c1sc(NC(=O)C(C)N(CC)CC)nc1C (stereo not drawn) | < 10%
16 | CCOC(=O)c1sc(NC(=O)C(C)N2CCCCC2)nc1C (stereo not drawn) | < 10%

Each compound was assayed on HOP-62 (assay: Growth inhibition of human HOP62 cells at 10 uM after 48 hrs by coulter counter analysis). Conditions: HOP-62, 48 h, read-out: GI.
Assay type: functional
How it was run: as §1

Row | SMILES | inhibition of growth at 10 µM
17 | CCOC(=O)c1sc(NC(=O)C(C)N(CC)CC)nc1C (stereo not drawn) | < 10%
18 | CCOC(=O)c1sc(NC(=O)C(C)N2CCCCC2)nc1C (stereo not drawn) | < 10%

What follows are compounds tested on SNB-75 (assay: Growth inhibition of human SNB75 cells at 10 uM after 48 hrs by coulter counter analysis). Conditions: SNB-75, 48 h, read-out: GI.
Assay type: functional
How it was run: as §2

Row | SMILES | inhibition of growth at 10 µM
19 | CCOC(=O)c1sc(NC(=O)C(C)N(CC)CC)nc1C (stereo not drawn) | 16.4%
20 | CCOC(=O)c1sc(NC(=O)C(C)N2CCCCC2)nc1C (stereo not drawn) | < 10%

These compounds were tested on UACC-257 (assay: Growth inhibition of human UACC257 cells at 10 uM after 48 hrs by coulter counter analysis). Conditions: UACC-257, 48 h, read-out: GI.
Assay type: functional
How it was run: as §2

Row | SMILES | inhibition of growth at 10 µM
21 | CCOC(=O)c1sc(NC(=O)C(C)N(CC)CC)nc1C (stereo not drawn) | < 10%
22 | CCOC(=O)c1sc(NC(=O)C(C)N2CCCCC2)nc1C (stereo not drawn) | < 10%

Each compound was assayed on EKVX (assay: Growth inhibition of human EKVX cells at 10 uM after 48 hrs by coulter counter analysis). Conditions: read-out: GI.
Assay type: functional
How it was run: as §1

Row | SMILES | inhibition of growth at 10 µM
23 | CCOC(=O)c1sc(NC(=O)C(C)N(CC)CC)nc1C (stereo not drawn) | < 10%
24 | CCOC(=O)c1sc(NC(=O)C(C)N2CCCCC2)nc1C (stereo not drawn) | < 10%

Each compound was assayed on MOLT-4 (assay: Growth inhibition of human MOLT4 cells at 10 uM after 48 hrs by coulter counter analysis). Conditions: MOLT-4, 48 h, read-out: GI.
Assay type: functional
How it was run: as §1

Row | SMILES | inhibition of growth at 10 µM
25 | CCOC(=O)c1sc(NC(=O)C(C)N(CC)CC)nc1C (stereo not drawn) | < 10%
26 | CCOC(=O)c1sc(NC(=O)C(C)N2CCCCC2)nc1C (stereo not drawn) | < 10%

What follows are compounds tested on HT-29 (assay: Growth inhibition of human HT-29 cells at 10 uM after 48 hrs by coulter counter analysis). Conditions: HT-29, 48 h, read-out: GI.
Assay type: functional
How it was run: as §1

Row | SMILES | inhibition of growth at 10 µM
27 | CCOC(=O)c1sc(NC(=O)C(C)N(CC)CC)nc1C (stereo not drawn) | < 10%
28 | CCOC(=O)c1sc(NC(=O)C(C)N2CCCCC2)nc1C (stereo not drawn) | < 10%

What follows are compounds tested on NCI-H460 (assay: Growth inhibition of human NCI-H460 cells at 10 uM after 48 hrs by coulter counter analysis). Conditions: NCI-H460, 48 h, read-out: GI.
Assay type: functional
How it was run: as §1

Row | SMILES | inhibition of growth at 10 µM
29 | CCOC(=O)c1sc(NC(=O)C(C)N(CC)CC)nc1C (stereo not drawn) | < 10%
30 | CCOC(=O)c1sc(NC(=O)C(C)N2CCCCC2)nc1C (stereo not drawn) | < 10%

Each compound was assayed on SNB-19 (assay: Growth inhibition of human SNB19 cells at 10 uM after 48 hrs by coulter counter analysis). Conditions: SNB-19, 48 h, read-out: GI.
Assay type: functional
How it was run: as §1

Row | SMILES | inhibition of growth at 10 µM
31 | CCOC(=O)c1sc(NC(=O)C(C)N(CC)CC)nc1C (stereo not drawn) | < 10%
32 | CCOC(=O)c1sc(NC(=O)C(C)N2CCCCC2)nc1C (stereo not drawn) | < 10%

Each compound was assayed on CCRF-CEM (assay: Growth inhibition of human CCRF-CEM cells at 10 uM after 48 hrs by coulter counter analysis). Conditions: read-out: GI.
Assay type: functional
How it was run: as §1

Row | SMILES | inhibition of growth at 10 µM
33 | CCOC(=O)c1sc(NC(=O)C(C)N(CC)CC)nc1C (stereo not drawn) | < 10%
34 | CCOC(=O)c1sc(NC(=O)C(C)N2CCCCC2)nc1C (stereo not drawn) | < 10%

Each compound was assayed on 786-0 (assay: Growth inhibition of human 786-0 cells at 10 uM after 48 hrs by coulter counter analysis). Conditions: 786-0, 48 h, read-out: GI.
Assay type: functional
How it was run: as §1

Row | SMILES | inhibition of growth at 10 µM
35 | CCOC(=O)c1sc(NC(=O)C(C)N(CC)CC)nc1C (stereo not drawn) | < 10%
36 | CCOC(=O)c1sc(NC(=O)C(C)N2CCCCC2)nc1C (stereo not drawn) | < 10%

Each compound was assayed on SK-MEL-28 (assay: Growth inhibition of human SK-MEL-28 cells at 10 uM after 48 hrs by coulter counter analysis). Conditions: SK-MEL-28, 48 h, read-out: GI.
Assay type: functional
How it was run: as §1

Row | SMILES | inhibition of growth at 10 µM
37 | CCOC(=O)c1sc(NC(=O)C(C)N(CC)CC)nc1C (stereo not drawn) | < 10%
38 | CCOC(=O)c1sc(NC(=O)C(C)N2CCCCC2)nc1C (stereo not drawn) | < 10%

The compounds below were run on K562 (assay: Growth inhibition of human K562 cells at 10 uM after 48 hrs by coulter counter analysis). Conditions: K562, 48 h, read-out: GI.
Assay type: functional
How it was run: as §1

Row | SMILES | inhibition of growth at 10 µM
39 | CCOC(=O)c1sc(NC(=O)C(C)N(CC)CC)nc1C (stereo not drawn) | < 10%
40 | CCOC(=O)c1sc(NC(=O)C(C)N2CCCCC2)nc1C (stereo not drawn) | < 10%

Each compound was assayed on TK-10 (assay: Growth inhibition of human TK10 cells at 10 uM after 48 hrs by coulter counter analysis). Conditions: TK-10, 48 h, read-out: GI.
Assay type: functional
How it was run: as §2

Row | SMILES | inhibition of growth at 10 µM
41 | CCOC(=O)c1sc(NC(=O)C(C)N(CC)CC)nc1C (stereo not drawn) | < 10%
42 | CCOC(=O)c1sc(NC(=O)C(C)N2CCCCC2)nc1C (stereo not drawn) | < 10%

What follows are compounds tested on RXF 393 (assay: Growth inhibition of human RXF393 cells at 10 uM after 48 hrs by coulter counter analysis). Conditions: RXF 393, 48 h, read-out: GI.
Assay type: functional
How it was run: as §1

Row | SMILES | inhibition of growth at 10 µM
43 | CCOC(=O)c1sc(NC(=O)C(C)N(CC)CC)nc1C (stereo not drawn) | < 10%
44 | CCOC(=O)c1sc(NC(=O)C(C)N2CCCCC2)nc1C (stereo not drawn) | < 10%

What follows are compounds tested on A498 (assay: Growth inhibition of human A498 cells at 10 uM after 48 hrs by coulter counter analysis). Conditions: A498, 48 h, read-out: GI.
Assay type: functional
How it was run: as §1

Row | SMILES | inhibition of growth at 10 µM
45 | CCOC(=O)c1sc(NC(=O)C(C)N(CC)CC)nc1C (stereo not drawn) | < 10%
46 | CCOC(=O)c1sc(NC(=O)C(C)N2CCCCC2)nc1C (stereo not drawn) | < 10%

The compounds below were run on CAKI-1 (assay: Growth inhibition of human Caki1 cells at 10 uM after 48 hrs by coulter counter analysis). Conditions: CAKI-1, 48 h, read-out: GI.
Assay type: functional
How it was run: as §1

Row | SMILES | inhibition of growth at 10 µM
47 | CCOC(=O)c1sc(NC(=O)C(C)N(CC)CC)nc1C (stereo not drawn) | 12%
48 | CCOC(=O)c1sc(NC(=O)C(C)N2CCCCC2)nc1C (stereo not drawn) | 12.2%
